Measured values pooled from the literature.
CDK2 with cyclin A2: Cyclin-dependent kinase 2, with cyclin A2 (CDK2, Homo sapiens, UniProt P24941)
Oprd1: Delta-type opioid receptor (Oprd1, Rattus norvegicus, UniProt P33533)
ST14: Suppressor of tumorigenicity 14 protein (ST14, Homo sapiens, UniProt Q9Y5Y6)

Structure (SMILES) | target | test | conditions | measurement | result
CNC(=O)c1cc(Oc2ccc(NC(=O)Nc3ccc(Cl)c(C(F)(F)F)c3)cc2)ccn1 | CDK2 with cyclin A2 | enzyme activity, inhibitor | 10 nM | inhibition | 36.7%
Cc1cc([C@@H](C)Nc2ccccc2C(=O)O)c2nc(N3CCC(F)(F)CC3)c(C#N)c(=O)n2c1 | Serine/threonine-protein kinase pim-1 (PIM1, Homo sapiens, UniProt P11309) | binding, competition with immobilised ligand | 1 µM | remaining binding | 100%
COc1ccc(CN2C[C@](C)(O)[C@@H]3C[C@H]2[C@@H](C)c2nc4ccccc4c(-c4ccccc4)c23)cc1 | Oprd1 | ligand displacement, radioligand | 1 µM | inhibition | 0%
CC(C)(C)C[C@H](NC(=O)[C@H](Cc1cscn1)NC(=O)CCc1ccccc1)C(=O)N[C@@H](CCCNC(=N)N)C(=O)c1nc2ccccc2s1 | ST14 | enzyme activity, inhibitor | 0.1 µM | remaining activity | 34%
CNc1ncc2c(/C=C/C(=O)N3CCC(OC)CC3)nn(Cc3cccc(C(F)(F)F)c3)c2n1 | CDK2 with cyclin A2 | enzyme activity, inhibitor, radiometric | 1 µM | remaining activity | 100%
N=C(N)NCCC[C@H](NC(=O)[C@@H]1CCCN1C(=O)[C@H](Cc1cscn1)NC(=O)CCc1ccccc1)C(=O)c1nc2ccccc2s1 | ST14 | enzyme activity, inhibitor | 0.1 µM | remaining activity | 61%
C[C@H]1c2nc3ccccc3c(-c3ccccc3)c2[C@H]2C[C@@H]1N(Cc1ccccc1)C[C@]2(C)O | Oprd1 | ligand displacement, radioligand | 1 µM | inhibition | 0%
CC(C)C(C)(NC(=O)[C@H](Cc1cscn1)NC(=O)CCc1ccccc1)C(=O)N[C@@H](CCCNC(=N)N)C(=O)c1nc2ccccc2s1 (stereo partly drawn) | ST14 | enzyme activity, inhibitor | 0.1 µM | remaining activity | 83%
CC(C)Oc1ccc(S(=O)(=O)c2ccc(Oc3cc(OCC(N)=O)c(C(=O)C(Cl)Cl)cc3[N+](=O)[O-])cc2)cc1 | [Pyruvate dehydrogenase (acetyl-transferring)] kinase isozyme 4, mitochondrial (PDK4, Homo sapiens, UniProt Q16654) | enzyme activity, inhibitor, ATP luminescence | 10 µM | inhibition | 31.5%
CC(=O)Nc1c(N)nc(SCC(=O)NN)[nH]c1=O | CDK2 with cyclin A2 | enzyme activity, inhibitor | 0.1 µM | inhibition | 41.2%
C=CCCCCCC(C)(NC(=O)[C@H](Cc1cscn1)NC(=O)CCc1ccccc1)C(=O)N[C@@H](CCCNC(=N)N)C(=O)c1nc2ccccc2s1 (stereo partly drawn) | ST14 | enzyme activity, inhibitor | 0.1 µM | remaining activity | 89%
COc1cc(-c2cncc3c2CN(C)Cc2cc(N4CCNCC4)ccc2-3)cc(OC)c1OC | Tyrosine-protein kinase Fyn (FYN, Homo sapiens, UniProt P06241) | enzyme activity, inhibitor | 1 µM | remaining activity | 94%
N=C(N)NCCC[C@H](NC(=O)[C@@H](NC(=O)[C@H](Cc1cscn1)NC(=O)CCc1ccccc1)c1ccccc1)C(=O)c1nc2ccccc2s1 | ST14 | enzyme activity, inhibitor | 0.1 µM | remaining activity | 33%
CC(=O)Nc1c(N)nc(SCC(=O)N/N=C/c2ccc([N+](=O)[O-])cc2)[nH]c1=O | CDK2 with cyclin A2 | enzyme activity, inhibitor | 5 nM | inhibition | 8.37%
C=CC(=O)N1CCC(COCC(=O)N2CCN(c3nc(-c4cnc(N)nc4C(F)F)nc(N4CCOC[C@@H]4C)n3)CC2)CC1 | ALK tyrosine kinase receptor (ALK, Homo sapiens, UniProt Q9UM73) | binding, competition with immobilised ligand | 1 µM | remaining binding | 72%
